According to ChEMBL document CHEMBL3407378, “Design, synthesis and biological evaluation of novel 7-alkylamino substituted benzo[a]phenazin derivatives as dual topoisomerase I/II inhibitors” (Eur J Med Chem, 2015):
Calls of active or inactive are those of the source. The calls are words filed in the database; no cut-off is given here.

How the values were obtained:
A549 = experiment: Cytotoxicity against human A549 cells after 48 hrs by MTT assay; type: functional, cell-based; settings: A549, 48 h
Summary of the method: (§1)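 Cells seeded 1 × 10^4 per well and incubated overnight, then given compound at 0–50 µM for 48 h. MTT added (20 µL of 5 mg/mL stock) for 4 h at 37 °C; formazan dissolved in DMSO, absorbance read at 570 nm. Triplicates; IC50 from mean OD versus concentration curves.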

K562 = experiment: Cytotoxicity against human K562 cells after 48 hrs by MTT assay; type: functional, cell-based; settings: K562, 48 h; summary of the method: as §1
HeLa = experiment: Cytotoxicity against human HeLa cells after 48 hrs by MTT assay; type: functional, cell-based; summary of the method: as §1
[1] = Cytotoxicity against human HL60 cells after 48 hrs by MTT assay; type: functional, cell-based; settings: HL-60, 48 h; summary of the method: as §1
[2] = target: T1, DNA topoisomerase 1 (Homo sapiens) (UniProt P11387); experiment: Inhibition of Topo 1 (unknown origin)-mediated relaxation of supercoiled pBR322 plasmid at 25 uM after 30 mins by agarose gel electrophoresis
T1 sequence (whole entry): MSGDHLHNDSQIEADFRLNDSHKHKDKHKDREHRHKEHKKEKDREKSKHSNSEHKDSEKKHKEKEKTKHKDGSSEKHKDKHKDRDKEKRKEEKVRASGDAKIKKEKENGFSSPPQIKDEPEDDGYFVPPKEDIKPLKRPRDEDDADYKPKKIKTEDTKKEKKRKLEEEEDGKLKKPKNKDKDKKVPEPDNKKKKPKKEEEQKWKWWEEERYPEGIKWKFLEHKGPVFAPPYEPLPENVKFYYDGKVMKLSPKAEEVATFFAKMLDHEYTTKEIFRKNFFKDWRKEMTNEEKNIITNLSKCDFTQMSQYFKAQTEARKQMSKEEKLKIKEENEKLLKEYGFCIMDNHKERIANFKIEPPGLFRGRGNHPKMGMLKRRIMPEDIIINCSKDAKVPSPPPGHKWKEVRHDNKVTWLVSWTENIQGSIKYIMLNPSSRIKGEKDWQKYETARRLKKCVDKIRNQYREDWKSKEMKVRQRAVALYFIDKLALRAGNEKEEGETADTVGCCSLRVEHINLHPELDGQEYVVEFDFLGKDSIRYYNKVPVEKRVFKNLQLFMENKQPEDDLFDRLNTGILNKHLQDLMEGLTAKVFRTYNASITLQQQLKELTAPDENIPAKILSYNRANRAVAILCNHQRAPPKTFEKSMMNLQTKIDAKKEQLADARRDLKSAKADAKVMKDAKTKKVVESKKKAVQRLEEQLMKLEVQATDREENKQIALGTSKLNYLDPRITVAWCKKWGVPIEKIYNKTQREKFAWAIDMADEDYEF
Summary of the method: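 Topo I with supercoiled pBR322 and compound, 30 min at 37 °C. Stopped with SDS/bromophenol blue/glycerol dye; run on 1% agarose gel in TAE for 1 h and stained with Gel Red.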

[3] = target: DNA topoisomerase 2-alpha (Homo sapiens) (UniProt P11388); experiment: Inhibition of human Topo 2-mediated relaxation of supercoiled pBR322 plasmid at 25 uM after 30 mins by agarose gel electrophoresis
[4] = target: DNA topoisomerase 2-alpha (Homo sapiens) (UniProt P11388); experiment: Inhibition of human Topo 2-mediated relaxation of supercoiled pBR322 plasmid at 25 to 50 uM after 30 mins by agarose gel electrophoresis
[5] = target: T2, DNA topoisomerase (Bos taurus) (UniProt A0JN73); experiment: Induction of calf thymus Topo 1-pBR322 DNA cleavage complex formation assessed as nicked DNA formation after 30 mins by agarose gel electrophoresis
T2 sequence (whole entry): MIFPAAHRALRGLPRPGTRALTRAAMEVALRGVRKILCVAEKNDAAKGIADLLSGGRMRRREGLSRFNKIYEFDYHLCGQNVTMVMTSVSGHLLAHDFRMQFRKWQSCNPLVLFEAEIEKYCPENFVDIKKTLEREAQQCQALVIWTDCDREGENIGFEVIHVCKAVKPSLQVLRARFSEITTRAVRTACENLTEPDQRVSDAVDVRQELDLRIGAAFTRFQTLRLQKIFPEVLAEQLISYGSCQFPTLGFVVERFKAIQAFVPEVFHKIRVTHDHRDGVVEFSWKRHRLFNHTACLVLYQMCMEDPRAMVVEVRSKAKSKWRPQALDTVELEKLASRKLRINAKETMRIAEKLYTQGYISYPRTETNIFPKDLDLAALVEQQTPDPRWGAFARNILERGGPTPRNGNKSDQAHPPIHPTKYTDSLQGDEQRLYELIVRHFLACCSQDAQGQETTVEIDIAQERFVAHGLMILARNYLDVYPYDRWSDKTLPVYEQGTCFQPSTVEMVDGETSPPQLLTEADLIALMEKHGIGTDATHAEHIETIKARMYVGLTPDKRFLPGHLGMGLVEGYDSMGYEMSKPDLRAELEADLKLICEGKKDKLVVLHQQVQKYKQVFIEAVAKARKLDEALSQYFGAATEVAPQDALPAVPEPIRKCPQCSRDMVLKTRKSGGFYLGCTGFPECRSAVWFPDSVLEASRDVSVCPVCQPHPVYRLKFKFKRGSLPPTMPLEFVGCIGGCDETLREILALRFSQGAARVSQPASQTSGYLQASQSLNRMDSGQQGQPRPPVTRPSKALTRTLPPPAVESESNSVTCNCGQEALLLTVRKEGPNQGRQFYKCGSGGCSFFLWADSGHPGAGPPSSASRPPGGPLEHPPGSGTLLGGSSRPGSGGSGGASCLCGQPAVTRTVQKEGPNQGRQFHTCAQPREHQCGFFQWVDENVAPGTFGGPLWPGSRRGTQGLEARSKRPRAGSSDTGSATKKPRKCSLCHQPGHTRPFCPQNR
Summary of the method: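 Calf thymus Topo I (10 units) with 0.1 µg supercoiled pBR322 and 0.5–50 µM compound in Topo I buffer (pH 7.5) for […]. Complexes trapped with SDS then NaEDTA, followed by proteinase K for 30 min at 45 °C. Samples run on 1% agarose gel containing 0.5 µg/mL ethidium bromide. Nicked DNA quantified by optical density.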

[6] = target: T1, DNA topoisomerase 1 (Homo sapiens); experiment: Induction of Topo 1-DNA cleavage complex formation in human HL60 cells after 1 hr by ICE assay; type: cell-based; settings: HL-60
Summary of the method: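 Mid-log phase HL-60 cells exposed to 2, 5 or 10 µM compound (DMSO vehicle 1.0% v/v) for 1 h, then lysed in DNAzol. DNA was ethanol-precipitated, redissolved and quantified. 2 µg DNA in 25 mM NaH2PO4 pH 6.5 was blotted onto nitrocellulose. Covalent Topo I was probed with rabbit anti-human Topo I (1:1000) and HRP secondary (1:3000), read by chemiluminescence.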

[7] = target: DNA topoisomerase 2-alpha (Homo sapiens) (UniProt P11388); experiment: Inhibition of human Topo 2 ATPase domain expressed in yeast BCY123 strain at 25 uM after 1 hr by nonisotopic malachite green assay
Summary of the method: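 Human Topo II ATPase domain overexpressed in yeast BCY123 and purified. Assay buffer: 100 mM Tris-HCl pH 7.4, 20 mM KCl, 6 mM MgCl2. Reaction of 25 µL with compound, started with 1 mM ATP, 1 h at 37 °C. Phosphate detected with malachite green at OD620. No-enzyme background set as 100% inhibition and enzyme-only as 0%.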

Sequence of DNA topoisomerase 2-alpha (Homo sapiens) (P11388 whole entry, the tested form may be a part): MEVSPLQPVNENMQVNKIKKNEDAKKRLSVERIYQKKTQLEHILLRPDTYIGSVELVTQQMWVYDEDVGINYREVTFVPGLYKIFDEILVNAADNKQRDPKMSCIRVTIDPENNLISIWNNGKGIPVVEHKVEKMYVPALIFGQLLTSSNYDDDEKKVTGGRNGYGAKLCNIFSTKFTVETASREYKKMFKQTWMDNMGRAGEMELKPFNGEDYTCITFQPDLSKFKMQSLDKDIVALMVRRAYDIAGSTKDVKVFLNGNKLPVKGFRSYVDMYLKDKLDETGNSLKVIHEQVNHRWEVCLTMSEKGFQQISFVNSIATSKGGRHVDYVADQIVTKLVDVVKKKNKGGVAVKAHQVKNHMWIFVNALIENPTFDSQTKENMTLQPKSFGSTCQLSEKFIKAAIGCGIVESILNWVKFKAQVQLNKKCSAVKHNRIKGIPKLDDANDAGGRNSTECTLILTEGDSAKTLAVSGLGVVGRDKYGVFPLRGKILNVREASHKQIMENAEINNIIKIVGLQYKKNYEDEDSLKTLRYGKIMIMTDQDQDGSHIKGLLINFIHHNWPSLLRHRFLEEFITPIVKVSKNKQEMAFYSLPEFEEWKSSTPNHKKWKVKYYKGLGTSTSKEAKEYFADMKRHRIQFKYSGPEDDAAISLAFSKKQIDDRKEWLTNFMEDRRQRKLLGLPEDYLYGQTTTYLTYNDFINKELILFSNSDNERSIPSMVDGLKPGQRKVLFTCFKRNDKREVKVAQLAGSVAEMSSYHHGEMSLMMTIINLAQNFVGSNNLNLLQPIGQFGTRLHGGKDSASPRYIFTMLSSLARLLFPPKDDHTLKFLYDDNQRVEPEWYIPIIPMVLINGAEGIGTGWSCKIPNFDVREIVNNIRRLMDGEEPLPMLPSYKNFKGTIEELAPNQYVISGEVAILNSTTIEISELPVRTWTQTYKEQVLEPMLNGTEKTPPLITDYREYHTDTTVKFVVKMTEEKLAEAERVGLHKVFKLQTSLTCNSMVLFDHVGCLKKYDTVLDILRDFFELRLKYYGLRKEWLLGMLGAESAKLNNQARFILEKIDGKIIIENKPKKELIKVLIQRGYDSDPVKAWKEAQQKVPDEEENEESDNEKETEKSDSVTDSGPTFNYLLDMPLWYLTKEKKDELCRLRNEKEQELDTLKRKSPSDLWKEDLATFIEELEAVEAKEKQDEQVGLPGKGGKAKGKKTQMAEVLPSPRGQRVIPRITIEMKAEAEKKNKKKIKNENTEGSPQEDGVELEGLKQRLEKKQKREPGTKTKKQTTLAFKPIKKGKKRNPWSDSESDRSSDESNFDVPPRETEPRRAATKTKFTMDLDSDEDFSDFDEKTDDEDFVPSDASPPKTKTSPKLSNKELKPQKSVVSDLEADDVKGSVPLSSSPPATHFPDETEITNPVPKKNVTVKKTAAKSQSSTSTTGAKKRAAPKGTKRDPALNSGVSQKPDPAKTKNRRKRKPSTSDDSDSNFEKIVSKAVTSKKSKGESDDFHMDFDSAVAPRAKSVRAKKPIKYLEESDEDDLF

Row | Structure (SMILES) | IC50 (A549) | IC50 (K562) | IC50 (HeLa) | IC50 [1] | Topo I relaxation inhibition (active/not active) [2] | Topo 2 inhibition (active/not active) [3] | Topo 2 inhibition (active/not active) [4] | Activity [5] | Activity [6] | inhibition [7]
1 | O=c1cc2n(CCCN3CCCC3)c3ccccc3nc-2c2ccccc12 | 35.7 µM | 25.2 µM | 30.3 µM | 0.22 µM |  |  |  |  |  | 
2 | CN1CCN(CCn2c3cc(=O)c4ccccc4c-3nc3ccccc32)CC1 | 25.3 µM | 21.6 µM | 28.9 µM | 0.38 µM | Active |  |  |  |  | 
3 | COc1ccc2c(=O)cc3n(CCCN(C)C)c4ccccc4nc-3c2c1 | 33 µM | 7.13 µM | 29.9 µM | 0.22 µM | Active | Active |  |  |  | 
4 | CN(C)CCn1c2cc(=O)c3ccccc3c-2nc2ccccc21 | 22.3 µM | 24.6 µM | 9.91 µM | 0.31 µM | Active |  | Active |  |  | 
5 | O=c1cc2n(CCCN3CCCCC3)c3ccccc3nc-2c2ccccc12 | 33 µM | 10.3 µM | 27.4 µM | 0.52 µM | inactive |  | Active |  |  | 
6 | CC[C@@]1(O)C(=O)OCc2c1cc1n(c2=O)Cc2cc3ccccc3nc2-1 [CAMPTOTHECIN] | 26.4 µM | 5.37 µM | 11.6 µM | 0.07 µM |  |  |  | Dose-dependent effect | Dose-dependent effect | 
7 | CN(C)CCCn1c2cc(=O)c3ccccc3c-2nc2ccccc21 | 13.5 µM | 5.93 µM | 8.41 µM | 0.21 µM | Active |  | Active |  |  | 
8 | O=C1C=CC(=O)c2ccccc21 |  |  |  |  |  |  |  |  |  | 56%
9 | CCCn1c2cc(=O)c3ccccc3c-2nc2ccccc21 | > 50 µM | > 40 µM | > 50 µM | 32.1 µM |  |  | inactive |  |  | 
10 | CN(C)CCCn1c2cc(=O)c3ccccc3c-2nc2cc(Cl)ccc21 | 38.4 µM | 20.4 µM | 29.6 µM | 1.08 µM |  |  |  |  |  | 
11 | CCN(CC)CCCn1c2cc(=O)c3cc(OC)ccc3c-2nc2ccccc21 | 22.9 µM | 22 µM | 25.9 µM | 0.23 µM | inactive |  |  |  |  | 
12 | CCN(CC)CCCn1c2cc(=O)c3ccccc3c-2nc2ccccc21 | 37.4 µM | 24.8 µM | 44.5 µM | 1.5 µM |  |  |  |  |  | 
13 | CCN(CC)CCCCn1c2cc(=O)c3ccccc3c-2nc2ccccc21 | 18.9 µM | 26 µM | 29.4 µM | 0.22 µM |  |  |  |  |  | 
14 | COc1ccc2c3nc4ccccc4n(CCN(C)C)c-3cc(=O)c2c1 | 38.5 µM | 18.4 µM | 18.9 µM | 2.85 µM |  |  |  |  |  | 
15 | O=c1cc2n(CCN3CCOCC3)c3ccccc3nc-2c2ccccc12 | > 50 µM | > 40 µM | > 50 µM | 6.91 µM |  |  |  |  |  | 
16 | O=c1cc2n(CCN3CCCCC3)c3ccccc3nc-2c2ccccc12 | 37.3 µM | 25.2 µM | 32 µM | 0.93 µM | inactive |  | Active |  |  | 
17 | CN(C)CCCn1c2cc(=O)c3ccccc3c-2nc2cccnc21 | 20.4 µM | 36.8 µM | 4.52 µM | 0.62 µM | inactive | inactive |  |  |  | 
18 | CCN(CC)CCn1c2cc(=O)c3ccccc3c-2nc2ccccc21 | 29.2 µM | 25.6 µM | 25.4 µM | 0.31 µM |  |  |  |  |  | 
19 | COc1cc([C@@H]2c3cc4c(cc3[C@@H](O[C@@H]3O[C@@H]5CO[C@@H](C)O[C@H]5[C@H](O)[C@H]3O)[C@H]3COC(=O)[C@H]23)OCO4)cc(OC)c1O [ETOPOSIDE] | 8.91 µM | 1.64 µM | 0.54 µM | 0.06 µM |  |  |  |  |  | 
20 | COc1ccc2c3nc4ccccc4n(CCCN(C)C)c-3cc(=O)c2c1 | 24.6 µM | 6.12 µM | 28.4 µM | 0.15 µM | inactive |  |  |  |  | 
21 | O=c1cc2n(CCCN3CCCCC3)c3ncccc3nc-2c2ccccc12 | 19.9 µM | 38.4 µM | 20.4 µM | 0.63 µM | inactive | inactive |  |  |  | 
22 | CN1CCN(CCCn2c3cc(=O)c4ccccc4c-3nc3ccccc32)CC1 | 23.6 µM | 24 µM | 26.7 µM | 1.22 µM |  |  |  |  |  | 
23 | COc1ccc2c(c1)nc1c3ccccc3c(=O)cc-1n2CCCN(C)C | 25.9 µM | 20.2 µM | 24.9 µM | 0.96 µM | inactive |  |  |  |  | 
24 | COc1ccc2c3nc4cc(Cl)ccc4n(CCCN(C)C)c-3cc(=O)c2c1 | 31.5 µM | 22.8 µM | 43 µM | 6.43 µM |  |  |  |  |  | 
25 | O=c1cc2n(CCCN3CCOCC3)c3ccccc3nc-2c2ccccc12 | 45.4 µM | 25.2 µM | > 50 µM | 1.28 µM |  |  |  |  |  | 
26 | COc1ccc2c(c1)nc1c3ccc(OC)cc3c(=O)cc-1n2CCCN(C)C | 34.5 µM | 22 µM | 6.52 µM | 0.65 µM | inactive |  |  |  |  | 
27 | COc1ccc2nc3c4ccccc4c(=O)cc-3n(CCCN(C)C)c2c1 | 30.5 µM | 5.53 µM | 5.51 µM | 0.18 µM | Active |  |  |  |  | 
